Reference: ChEMBL document CHEMBL1136773, “Bridged bicyclic cores containing a 1,1-diarylethylene motif are high-affinity subtype-selective ligands for the estrogen receptor” (J Med Chem, 2003)

Key:
[1] = target: Estrogen receptor beta (Homo sapiens) (UniProt Q92731); test: Transcriptional agonistic efficacy against ER beta at 10e-6 M was determined by cotransfection in HEC-1 cells; format: functional, cell-based
Method in brief: (§1)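 HEC-1 cells were grown in charcoal dextran-treated calf serum medium without phenol red. They were lipofected for 5 h at 37 °C with ERα or ERβ expression vector, 2ERE-pS2-Luc reporter and pCMV β-galactosidase control. Agonist screen used 10^-8 and 10^-6 M ligand for 24 h. Read-out is luciferase corrected by β-galactosidase, expressed as % of the 10^-9 M estradiol response.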

[2] = target: Estrogen receptor beta (Homo sapiens) (UniProt Q92731); test: Binding affinity for purified human Estrogen receptor beta was determined using a competitive radiometric binding assay with estradiol
[3] = target: T1, Estrogen receptor (Homo sapiens) (UniProt P03372); test: Transcriptional agonistic efficacy against ER alpha at 10e-6 M by cotransfection in HEC-1 cells; format: functional, cell-based; method in brief: as §1
T1 sequence (whole entry): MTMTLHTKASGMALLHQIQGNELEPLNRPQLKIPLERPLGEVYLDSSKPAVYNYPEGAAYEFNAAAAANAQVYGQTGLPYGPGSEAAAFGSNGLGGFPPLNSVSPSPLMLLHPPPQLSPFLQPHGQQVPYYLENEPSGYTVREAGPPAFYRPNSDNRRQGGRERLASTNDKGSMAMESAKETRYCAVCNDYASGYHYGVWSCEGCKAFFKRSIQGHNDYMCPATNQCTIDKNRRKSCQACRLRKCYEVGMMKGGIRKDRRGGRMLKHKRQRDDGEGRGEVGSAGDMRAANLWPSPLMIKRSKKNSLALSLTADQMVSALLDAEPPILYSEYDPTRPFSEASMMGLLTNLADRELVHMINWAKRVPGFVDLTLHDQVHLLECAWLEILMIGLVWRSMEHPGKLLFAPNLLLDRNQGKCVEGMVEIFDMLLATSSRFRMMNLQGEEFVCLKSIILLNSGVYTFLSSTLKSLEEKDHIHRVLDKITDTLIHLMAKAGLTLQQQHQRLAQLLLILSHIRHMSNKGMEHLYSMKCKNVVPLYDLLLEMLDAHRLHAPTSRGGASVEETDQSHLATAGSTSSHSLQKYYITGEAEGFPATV

[4] = target: Estrogen receptor beta (Homo sapiens) (UniProt Q92731); test: Transcriptional antagonistic efficacy against ERbeta at 10e-6 M by cotransfectio in HEC-1 cells; format: functional, cell-based
Method in brief: (§2)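 Cotransfection in HEC-1 cells as for agonism: ERα or ERβ vector, 2ERE-pS2-Luc reporter, β-galactosidase control, lipofectin for 5 h. Ligand at 10^-6 M was given together with 10^-9 M estradiol for 24 h. Luciferase activity was normalized to β-galactosidase and expressed relative to 10^-9 M estradiol alone, set at 100%.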

[5] = target: Estrogen receptor beta (Homo sapiens) (UniProt Q92731); test: Transcriptional agonistic efficacy against ER beta at 10e-8 M by cotransfection in HEC-1 cells; format: functional, cell-based; method in brief: as §1
[6] = target: T1, Estrogen receptor (Homo sapiens); test: Binding affinity for purified human Estrogen receptor alpha was determined using a competitive radiometric binding assay with [3H]estradiol
[7] = target: T1, Estrogen receptor (Homo sapiens); test: Transcriptional antagonistic efficacy agains ER alpha at 10e-6 M by cotransfection in HEC-1 cells; format: functional, cell-based; method in brief: as §2
[8] = target: Estrogen receptor (Homo sapiens) (UniProt Q92731+P03372); test: Ratio of binding affinity for purified human estrogen beta receptors to that of binding affinity for purified human estrogen alpha receptors.
[9] = target: T1, Estrogen receptor (Homo sapiens); test: Transcriptional agonistic efficacy against ER alpha at 10e-8 M by cotransfection in HEC-1 cells; format: functional, cell-based; method in brief: as §1
[10] = target: Estrogen receptor beta (Homo sapiens) (UniProt Q92731); test: Binding affinity for purified human Estrogen receptor beta by displacement of [3H]estradiol

Estrogen receptor beta (Homo sapiens), sequence (Q92731 whole entry): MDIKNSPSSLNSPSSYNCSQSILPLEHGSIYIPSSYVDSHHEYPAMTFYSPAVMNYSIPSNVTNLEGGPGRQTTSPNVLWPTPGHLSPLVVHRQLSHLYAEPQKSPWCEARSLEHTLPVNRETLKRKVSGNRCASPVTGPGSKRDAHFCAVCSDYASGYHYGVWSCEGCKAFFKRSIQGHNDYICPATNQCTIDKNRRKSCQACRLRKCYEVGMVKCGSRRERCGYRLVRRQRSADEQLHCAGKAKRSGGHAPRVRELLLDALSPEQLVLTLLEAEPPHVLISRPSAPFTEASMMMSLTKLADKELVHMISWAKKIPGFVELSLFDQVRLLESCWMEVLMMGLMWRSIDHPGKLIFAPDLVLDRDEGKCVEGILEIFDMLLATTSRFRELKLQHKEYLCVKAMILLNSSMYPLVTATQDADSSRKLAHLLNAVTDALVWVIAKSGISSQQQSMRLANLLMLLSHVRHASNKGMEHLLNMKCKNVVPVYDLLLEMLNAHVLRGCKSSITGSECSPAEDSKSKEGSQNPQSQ

SMILES	Efficacy [1]	RBA [2]	Efficacy [3]	Efficacy [4]	Efficacy [5]	RBA [6]	Efficacy [7]	Ratio [8]	Efficacy [9]	RBA [10]
Oc1ccc(C(=C2CC3CC2C2CCCC32)c2ccc(O)cc2)cc1 (stereo not drawn)	2%	125%	26%	2%	2%	97%	35%	1.3	27%	–
CC1(C)CC(=C(c2ccc(O)cc2)c2ccc(O)cc2)C[C@]2(C)C(C)(C)[C@H]3CC[C@@]12C3	1%	13%	4%	15%	1%	9%	30%	1.4	1%	–
CC12CCC(CC1=C(c1ccc(O)cc1)c1ccc(O)cc1)C2(C)C (stereo not drawn)	4%	189%	28%	4%	3%	57%	21%	3.3	24%	–
Oc1ccc(C2(c3ccc(O)cc3)C3CCCC2CCC3)cc1	4%	0.25%	6%	78%	2%	0.31%	43%	0.81	1%	–
Oc1ccc(C(=C2CCCCC2)c2ccc(O)cc2)cc1	3%	334%	12%	4%	2%	68%	22%	4.9	9%	–
Oc1ccc(C(=C2C3CC4CC(C3)CC2C4)c2ccc(O)cc2)cc1	2%	317%	20%	2%	2%	243%	19%	1.3	20%	–
Oc1ccc(C(c2ccc(O)cc2)C2C3CCCC2CCC3)cc1 (stereo not drawn)	50%	13%	41%	55%	21%	15%	40%	0.87	16%	–
CC12CCC(C1)C(C)(C)C2=C(c1ccc(O)cc1)c1ccc(O)cc1 (stereo not drawn)	3%	8%	11%	13%	2%	10%	18%	0.8	5%	–
Oc1ccc(C(c2ccc(O)cc2)C2CCCCC2)cc1	–	9%	–	–	–	3.2%	–	2.8	–	–
Oc1ccc(C(=C2CC3CCC2C3)c2ccc(O)cc2)cc1 (stereo not drawn)	3%	211%	22%	3%	3%	47%	32%	4.5	25%	–

Results, then the molecule that gave them:

Efficacy [1]	RBA [2]	Efficacy [3]	Efficacy [4]	Efficacy [5]	RBA [6]	Efficacy [7]	Ratio [8]	Efficacy [9]	RBA [10]	SMILES
17%	35%	80%	22%	8%	31%	83%	1.1	71%	–	Oc1ccc(C(=C2C3CCCC2CCC3)c2ccccc2)cc1
2%	187%	20%	2%	2%	108%	38%	1.7	15%	–	Oc1ccc(C(=C2C3CCCC2CCC3)c2ccc(O)c(O)c2)cc1
10%	–	63%	16%	7%	40%	65%	1.3	58%	52%	Oc1ccc(C(=C2C3CCCC2CCC3)c2ccc(F)cc2)cc1
2%	–	22%	2%	2%	513%	23%	0.59	25%	301%	Oc1ccc(C(=C2C3CCCC2CCC3)c2ccc(O)cc2)cc1
–	89%	–	–	–	46%	–	1.9	–	–	Oc1ccc(C(=C2C3CCCC2CCC3)c2cccc(O)c2)cc1
